{
  "source": "paper PMC3677025",
  "about": "(Pharmacological research : the official journal of the …, 2012)",
  "key": {"[1]": {"biological_target": "T1, EphA4 (Mus musculus, UniProt Q03137)", "assay": "EphA4 AP binding to immobilized KYL peptide", "outline": "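Biotinylated KYL peptide (biotin on the lysine of a C-terminal GSGSK linker) was captured on streptavidin-coated wells, with coating in borate buffer pH 8.7. Test compound (10 μM in 1% DMSO for screening; varied concentrations for confirmation) was added with ~0.35 nM mouse EphA4 ectodomain–AP from NIH3T3 supernatant in TBST. Bound AP was read at 405 nm with 1 mg/ml p-nitrophenylphosphate in SEAP buffer pH 9.8, minus AP-only background. Percent inhibition was taken relative to no-compound wells.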"}, "[2]": {"test_system": "EphA7", "assay": "ELISA, ephrin-A5 AP binding to immobilized EphA7 Fc"}, "[3]": {"test_system": "EphB2", "assay": "ELISA, ephrin-B2 AP binding to immobilized EphB2 Fc", "settings": "concentrations up to 200 μM", "outline": "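Eph receptor Fc fusions were immobilized at 1 μg/ml in TBST on protein A-coated wells. Diluted ephrin AP fusion supernatant from transiently transfected HEK293 cells was added for 2 h with or without test compound; for IC50 it was at approximately 0.01 nM. Bound AP was read with p-nitrophenylphosphate, minus Fc-only background. IC50 came from a variable-slope log(inhibitor)–response fit, bottom constrained to 0.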"}, "[4]": {"biological_target": "T1, EphA4", "assay": "Ephrin-A5 Fc-induced EphA4 tyrosine phosphorylation in HT22 cells", "format": "cell-based", "settings": "read-out: IC50, EphA4 tyrosine phosphorylation, 0.5 μg/mL ephrin-A5 Fc, ELISA", "outline": "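HT22 cells at ~70% confluency were serum-starved 1 h, given test compound (final DMSO ≤0.4%) for 15 min, then ephrin-A5 Fc for 20 min with compound still present. After modified RIPA lysis, phospho and total EphA4 were read by capture ELISA (anti-phosphotyrosine 1:500; cytoplasmic anti-EphA4 1:1,000), with ABTS at A405. Values were normalized to ephrin-only cells; IC50 came from 3–9 measurements.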"}, "[5]": {"biological_target": "T2, EphB4 (Mus musculus, UniProt P54761)", "T2 sequence (P54761 16-987)": "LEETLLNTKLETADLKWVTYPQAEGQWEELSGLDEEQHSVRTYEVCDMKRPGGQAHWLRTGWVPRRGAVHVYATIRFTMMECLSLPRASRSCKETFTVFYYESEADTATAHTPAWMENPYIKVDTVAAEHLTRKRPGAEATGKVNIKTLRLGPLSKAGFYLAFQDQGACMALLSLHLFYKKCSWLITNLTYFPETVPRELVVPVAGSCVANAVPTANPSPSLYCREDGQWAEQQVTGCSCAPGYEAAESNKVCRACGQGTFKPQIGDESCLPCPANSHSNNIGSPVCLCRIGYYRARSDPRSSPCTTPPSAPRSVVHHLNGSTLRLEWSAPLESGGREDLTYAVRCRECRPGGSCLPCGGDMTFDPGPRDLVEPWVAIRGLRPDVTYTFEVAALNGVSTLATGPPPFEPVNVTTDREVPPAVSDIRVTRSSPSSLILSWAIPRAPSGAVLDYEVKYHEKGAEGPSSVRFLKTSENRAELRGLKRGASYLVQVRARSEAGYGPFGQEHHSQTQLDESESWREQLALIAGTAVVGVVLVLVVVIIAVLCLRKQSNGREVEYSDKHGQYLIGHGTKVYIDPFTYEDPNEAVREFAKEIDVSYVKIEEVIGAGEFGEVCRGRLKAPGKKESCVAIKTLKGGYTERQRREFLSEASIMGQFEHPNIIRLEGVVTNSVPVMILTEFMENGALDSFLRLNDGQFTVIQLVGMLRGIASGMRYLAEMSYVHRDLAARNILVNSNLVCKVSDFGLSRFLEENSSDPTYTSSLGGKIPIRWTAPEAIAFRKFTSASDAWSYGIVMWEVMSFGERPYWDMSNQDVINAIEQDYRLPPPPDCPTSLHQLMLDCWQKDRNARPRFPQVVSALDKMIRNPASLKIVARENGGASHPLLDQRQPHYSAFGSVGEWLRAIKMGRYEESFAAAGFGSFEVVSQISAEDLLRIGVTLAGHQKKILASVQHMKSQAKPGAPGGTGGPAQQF", "assay": "Ephrin-B2 Fc-induced EphB4 tyrosine phosphorylation in B16 melanoma cells", "format": "cell-based", "settings": "relative to EphA2 and EphA4", "outline": "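Cells were serum-starved 1–2 h and pretreated 15 min with test compound (DMSO ≤0.4% final). They were then stimulated 20 min with compound present: COS cells with 0.8 μg/mL ephrin-B2 Fc, and B16 melanoma cells with 1.5 μg/mL anti-Fc-preclustered ephrin-B2 Fc, or Fc control. Lysates were made in modified RIPA. EphB2 (COS; 7 μg antibody) or EphB4 (B16; 20 μg antibody) was immunoprecipitated, probed for phosphotyrosine, then reprobed for the receptor.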"}, "[6]": {"biological_target": "EphA2 (Homo sapiens, UniProt P29317)", "sequence (P29317 24-976)": "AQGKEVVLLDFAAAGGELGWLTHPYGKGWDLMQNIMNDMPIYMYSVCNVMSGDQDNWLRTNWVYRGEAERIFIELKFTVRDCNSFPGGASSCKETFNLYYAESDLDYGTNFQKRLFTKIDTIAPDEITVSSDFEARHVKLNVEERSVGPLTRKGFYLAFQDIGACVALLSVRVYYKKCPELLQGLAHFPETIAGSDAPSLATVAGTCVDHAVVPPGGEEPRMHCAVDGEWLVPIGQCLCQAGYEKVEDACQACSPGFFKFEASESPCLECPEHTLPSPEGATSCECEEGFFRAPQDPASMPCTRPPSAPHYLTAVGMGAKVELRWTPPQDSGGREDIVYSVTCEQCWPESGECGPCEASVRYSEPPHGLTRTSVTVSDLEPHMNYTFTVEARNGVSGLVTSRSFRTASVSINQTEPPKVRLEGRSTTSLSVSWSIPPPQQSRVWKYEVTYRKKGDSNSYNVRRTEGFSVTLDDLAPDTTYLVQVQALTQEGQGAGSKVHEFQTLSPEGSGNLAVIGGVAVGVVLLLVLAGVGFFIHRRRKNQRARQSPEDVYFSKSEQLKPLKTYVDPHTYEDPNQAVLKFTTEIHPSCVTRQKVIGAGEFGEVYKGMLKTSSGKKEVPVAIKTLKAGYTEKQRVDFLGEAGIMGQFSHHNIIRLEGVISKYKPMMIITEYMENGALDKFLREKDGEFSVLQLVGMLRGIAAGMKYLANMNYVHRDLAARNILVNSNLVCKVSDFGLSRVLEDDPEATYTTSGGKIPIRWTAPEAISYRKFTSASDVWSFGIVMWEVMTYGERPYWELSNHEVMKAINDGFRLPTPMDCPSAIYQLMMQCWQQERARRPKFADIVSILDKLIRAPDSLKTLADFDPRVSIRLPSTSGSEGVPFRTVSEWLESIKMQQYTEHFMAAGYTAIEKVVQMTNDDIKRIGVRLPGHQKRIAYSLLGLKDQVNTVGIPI", "assay": "Ephrin-A1 Fc-induced EphA2 phosphorylation in HUVECs", "format": "cell-based", "settings": "at 50 μM", "outline": "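HUVECs were serum-starved 1–2 h and preincubated 15 min with 50 μM test compound (DMSO ≤0.4% final). They were then stimulated 20 min with 0.25 μg/mL ephrin-A1 Fc plus 1.5 μg/mL ephrin-B2 Fc (preclustered with 3-fold anti-Fc), or Fc, with compound present. Lysates were made in modified RIPA with NaF and pervanadate. EphA2 (1 μg antibody) and EphB4 (20 μg antibody) immunoprecipitates were immunoblotted for phosphotyrosine; lysates were probed for receptors and β-actin.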"}},
  "note": "Values joined by “and” are separate entries in the source; they are usually repeats but may differ in a detail not shown here. Equal entries are not always repeated.",
  "data": [
    {"smiles": "O=C(Oc1cc(O)cc2c1C[C@@H](OC(=O)c1cc(O)c(O)c(O)c1)[C@@H](c1cc(O)c(O)c(O)c1)O2)c1cc(O)c(O)c(O)c1", "note": "[epigallocatechin-3,5-digallate]", "values": [
      {"measurement": "IC50", "setting": "[1]; read-out: IC50 ± SE EphA4 KYL", "value": "1.5 ± 0.13", "unit": "µM"},
      {"measurement": "(% Inhib.) EphA4 KYL", "setting": "[1]; screen, compounds at 10 μM", "value": 58, "unit": "%"},
      {"measurement": "inhibition of ephrin binding to EphA7", "setting": "[2]", "value": "detectably inhibited, but with lower potency"},
      {"measurement": "inhibition of EphB2-ephrin interaction", "setting": "[3]", "value": "does not target"},
      {"measurement": "inhibition of EphB2-ephrin interaction", "setting": "[3]; listed as Epigallocatechin-3,5-digallate", "value": "no inhibition"},
      {"measurement": "IC50", "setting": "[4]", "value": "190 µM and ~190 µM"},
      {"measurement": "inhibition of EphB4 phosphorylation", "setting": "[5]", "value": "at higher concentrations"},
      {"measurement": "EphA2 phosphorylation in HUVECs", "setting": "[6]", "value": "strongly inhibits"}
    ]}
  ]
}
